Bioassay records: PubChem, several laboratories
An excerpt weighted towards active compounds, which were near 4.1% of everything screened.
hERG rescue – compounds protecting human hERG from proarrhythmic drug block. activation (rescue from dofetilide block), less the hit threshold, % at 10 µM. 310,000 tested, 0.51% active. AID 1511. CHO-hERG, FluxOR thallium flux, dofetilide IC70 present. Q12809;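 active means activation above the mean of controls blocked by dofetilide plus 5 SD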;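 further: thallium influx through hERG after potassium depolarization seen as dye fluorescence rise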
Target sequence (Q12809 whole entry, looked up): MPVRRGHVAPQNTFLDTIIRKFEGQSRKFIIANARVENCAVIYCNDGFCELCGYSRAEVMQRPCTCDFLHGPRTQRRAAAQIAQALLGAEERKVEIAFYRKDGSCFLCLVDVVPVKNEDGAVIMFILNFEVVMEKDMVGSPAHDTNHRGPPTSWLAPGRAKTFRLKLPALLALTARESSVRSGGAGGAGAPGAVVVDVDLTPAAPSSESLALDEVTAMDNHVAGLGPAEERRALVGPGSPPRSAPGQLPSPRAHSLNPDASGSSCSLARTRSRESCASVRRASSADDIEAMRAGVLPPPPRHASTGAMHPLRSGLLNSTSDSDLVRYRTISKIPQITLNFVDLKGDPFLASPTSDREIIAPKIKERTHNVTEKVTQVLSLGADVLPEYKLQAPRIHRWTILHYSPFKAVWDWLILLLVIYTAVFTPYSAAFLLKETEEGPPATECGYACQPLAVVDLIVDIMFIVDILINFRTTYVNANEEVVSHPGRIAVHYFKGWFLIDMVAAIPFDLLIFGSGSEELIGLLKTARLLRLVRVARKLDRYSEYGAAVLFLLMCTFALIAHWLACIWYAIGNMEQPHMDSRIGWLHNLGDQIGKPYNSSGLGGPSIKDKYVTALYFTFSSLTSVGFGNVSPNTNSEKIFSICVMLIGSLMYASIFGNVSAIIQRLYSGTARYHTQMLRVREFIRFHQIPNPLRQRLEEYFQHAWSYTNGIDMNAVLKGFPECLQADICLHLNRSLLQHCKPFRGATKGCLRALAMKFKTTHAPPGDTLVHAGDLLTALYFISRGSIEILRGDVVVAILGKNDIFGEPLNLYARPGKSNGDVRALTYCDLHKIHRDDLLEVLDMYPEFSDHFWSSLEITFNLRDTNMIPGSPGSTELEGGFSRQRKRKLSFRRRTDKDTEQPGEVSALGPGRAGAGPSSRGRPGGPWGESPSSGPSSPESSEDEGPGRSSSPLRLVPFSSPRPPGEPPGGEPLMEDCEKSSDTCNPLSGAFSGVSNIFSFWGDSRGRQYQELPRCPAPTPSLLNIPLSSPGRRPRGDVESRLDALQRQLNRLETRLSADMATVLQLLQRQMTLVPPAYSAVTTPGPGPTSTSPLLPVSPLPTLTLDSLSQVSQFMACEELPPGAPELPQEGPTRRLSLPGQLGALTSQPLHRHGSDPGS
Cl transport mod – modulates chloride dependent transport by human KCC2. KCC2 cells, thallium flux FluoZin-2 fluorescence. B-score of Tl+ flux slope (higher = more flux/activation; lower = inhibition) at 10 µM. 190,000 tested, 2.2% active;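 active means thallium flux slope and its plate-corrected score both differing from the plate sample mean at a set confidence after two filtering rounds, in either direction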;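 further: slope of fluorescence scaled to starting intensity during 10 to 20 s after thallium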
KCNK3 block – human KCNK3 channel inhibition, primary screen; O14649; CHO-KCNK3 thallium flux, FluxOR fluorescence; hits give low values; B-score at 10 µM; 340,000 tested, 0.84% active; AID 602410;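 active means B-score under library mean minus 4 SD, starting fluorescence ratio at most library mean plus 5 SD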;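 further: more negative B-score means stronger inhibition of thallium flux through KCNK3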
KCNQ1 block – inhibitors of human KCNQ1 potassium channel; P51787; CHO-K1 KCNQ1, FluxOR thallium flux fluorescence; hits give high values; B-score at 10 µM; 310,000 tested, 1.3% active;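 active means compounds whose thallium flux B-score, printed positive for inhibition, exceeds three library SD while starting fluorescence stays within three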;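 further: channel opened by potassium depolarization with thallium stimulus after 20 min compound exposure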
KCNQ1 act – potentiates or activates the human KCNQ1 potassium channel | P51787 | CHO-K1 KCNQ1, thallium flux FluxOR fluorescence; hits give high values | B-score at 10 µM | 310,000 tested, 0.35% active;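 active means fluorescence ratio B-score, a plate-corrected score, at least three library SD, with initial intensity B-score within 5 SD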
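Assay system: CHO-K1 cells stably expressing KCNQ1. Medium: assay buffer for compound exposure, DMSO matched across wells. Timing: 37 °C overnight plating, 90-min dark dye load, 20-min compound pretreatment. Signal: kinetic FluxOR fluorescence, 10 s baseline plus 110 s post-stimulus.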
KCNK9 inh – inhibitors of human KCNK9 two-pore domain potassium channel; HEK293 KCNK9, FluxOR thallium flux fluorescence; hits give low values; B-score at 10 µM; 310,000 tested, 1.2% active; AID 488922;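 active means ratio B-score over 3 SD below the library mean, with starting fluorescence within 5 SD of its mean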;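 further: negative B-score means less thallium flux so channel inhibition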
KCNK9 inh conf – human KCNK9 inhibitor confirmation. HEK293 KCNK9 cells, FluxOR thallium flux fluorescence. shares compounds with KCNK9 inh. AID 492992. 4,900 tested, 43% active. inhibition, % at 10 µM;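 active means thallium signal inhibited by more than 5 SD of the compound-free buffer control wells, on both duplicate plates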;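 further: 0% = assay buffer control wells without compound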
Kir21 sel – tests whether KCNK9 modulators also affect mouse Kir2.1; shares compounds with KCNK9 inh; Kir2.1 cells, FluxOR thallium flux fluorescence; inhibition, % at 10 µM; 4,900 tested, 4% active;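 active means thallium signal drop more than 5 SD beyond the mean of the no-compound control wells, seen in both duplicate plates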;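 further: signal is fluorescence rise after thallium addition divided by baseline fluorescence; plate controls were assay buffer only for no effect and full block by chlorpromazine control for full effect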
KCNK9 uninduced – second counter-screen for KCNK9 modulators: effect in non-induced cells | shares compounds with KCNK9 inh | non-induced KCNK9-HEK293, FluxOR thallium flux | inhibition, % at 10 µM | 4,900 tested, 40% active | AID 492997;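 active means thallium signal drop beyond 5 SD of the untreated control mean, on both duplicate plates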;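 further: plate controls were buffer only IC0 wells for no effect and SID17386958 at its maximal inhibitory level for full effect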
KCNK3 inh conf – human KCNK3 channel inhibition, confirmation assay | shares compounds with KCNK3 block | CHO-KCNK3 thallium flux, FluxOR fluorescence; 0% buffer, 100% carvedilol maximal block | ratio percent of control, % at 10 µM | 2,400 tested, 99% active;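 active means ratio percent of control, averaged over triplicates, above buffer control mean plus 5 SD, cut at about 64% in these data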;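 further: ratio is the fluorescence rise from min to max over baseline after thallium stimulus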
KCNK3 noninduced – counter-screen for KCNK3 inhibitors: effect in non-induced cells | thallium flux ratio (lower = more inhibition) at 10 µM | AID 651747 | shares compounds with KCNK3 block | non-induced KCNK3 parental cells, FluxOR thallium flux; hits give low values | 2,400 tested, 40% active;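 active means thallium flux ratio, averaged over three wells, more than 5 SD below the buffer control mean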;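 further: host cells are CHO cells without KCNK3 induction; ratio is peak minus trough fluorescence over baseline then normalized to buffer controls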
Numbers without * were called inactive; i = inactive; · = not tested or not shown.

SMILES	hERG rescue	Cl transport mod	KCNK3 block	KCNQ1 block	KCNQ1 act	KCNK9 inh	KCNK9 inh conf	Kir21 sel	KCNK9 uninduced	KCNK3 inh conf	KCNK3 noninduced
COc1c(C)cc(Br)cc1C(=O)Nc1ccc(S(N)(=O)=O)cc1	-5	0.16	i	i	i	i	·	·	·	·	·
COc1ccccc1N1CCN(CCN2C(=O)CC(=C3c4ccccc4-c4ccccc43)C2=O)CC1	-12	-0.47	·	i	i	i	i	i	i	·	·
CSCc1cc(N(C)C)nc(SCc2ccc(Cl)c(Cl)c2)n1	0	-0.63	i	i	i	-10*	72%*	i	58%*	104*	0.15*
O=C(C[C@H]1C[C@H](C(=O)N2CCCCC2)[C@@]2(CCc3ccccc3)c3[nH]c4cc(-c5ccco5)ccc4c3CCN2C1=O)NCCC1=CCCCC1	·	·	i	·	·	·	·	·	·	·	·
C[C@H]1CN([C@@H](C)CO)C(=O)c2cccc(NC(=O)C3CC3)c2O[C@H]1CN(C)CC1CCCCC1	·	·	i	·	·	·	·	·	·	·	·
CCOC(=O)c1ccc(Cn2c(-c3ccccc3)nnc2-c2ccccc2)o1	-6	-0.94	-9.3*	i	i	-13*	56%*	i	40%*	115*	0.15*
COc1cccc(CNc2ccc(N3CCC(C)CC3)cc2)c1OC	-3	-1.3	i	i	i	i	i	i	i	·	·
O=C(NCC1CC1)c1ccc(Nc2nc3ccc(Br)cc3[nH]2)cc1	-13	-0.66	i	i	i	i	·	·	·	·	·
COc1cc(/C=C2\C(=N)N3N=C(S(C)(=O)=O)SC3=NC2=O)cc(OC)c1OCCOc1cccc(C)c1	-34	·	i	i	i	i	i	i	i	·	·
O=C(O)c1ccc(N/N=C/c2ccc(-c3ccc(Cl)cc3Cl)o2)cc1	-10	-0.18	i	i	i	i	i	i	i	·	·
CC[C@H]1CCCCc2ccccc2[C@@H](C(=O)C[C@@H](O)CC(C)=O)OC1=O	·	·	i	·	·	·	·	·	·	·	·
Cc1ccccc1C(=O)Oc1ccc(Cl)cc1C(=S)N1CCOCC1	-12	·	-9.3*	i	i	-12*	56%*	i	32%*	114*	0.16*
COc1ccc(CNC(=O)CN(C(=O)CCC(=O)Nc2ccccn2)c2ccc(C)cc2)cc1	-4	·	i	i	i	i	·	·	·	·	·
COc1ccc(Nc2ccc(C(F)(F)F)cc2[N+](=O)[O-])cn1	-12	·	i	i	i	i	·	·	·	·	·
CN(Cc1ccccc1)C(=O)c1ccc(NC(=O)C2CCCN(C(=O)OC(C)(C)C)C2)cc1 (centres undefined)	·	·	i	·	·	·	·	·	·	·	·
CC(C)Oc1ccccc1C1Nc2ccccc2C(=O)N1c1ccc2c(c1)OCCO2 (centres undefined)	-3	-2.6	-10*	i	i	-13*	67%*	i	28%*	100*	0.16*
CCc1ccc(/C(C)=N/NC(=O)c2ccc(-n3cnnn3)cc2)cc1	·	·	i	·	·	·	·	·	·	·	·
COc1cccc(N2CCN(C(=O)C3CCC(=O)N(C4CCCCCC4)C3)CC2)c1 (centres undefined)	-3	·	i	i	i	i	·	·	·	·	·
Cc1ccc(S(=O)(=O)c2nc(NCc3ccc4c(c3)OCO4)sc2Cl)cc1	-8	-1.8	i	i	i	-11*	42%*	32%*	42%*	130*	0.16*
CCOc1cc(-c2nc(-c3ccccc3)c(-c3cc([N+](=O)[O-])ccc3C)[nH]2)ccc1O	-16	-0.14	-9.6*	7*	i	-12*	56%*	i	i	124*	0.12*
CCN(C(=O)CSc1nc2ccc(Cl)cc2[nH]1)C1CCS(=O)(=O)C1 (centres undefined)	·	·	i	·	·	·	·	·	·	·	·
O=c1[nH]c(CSc2nc3ccccc3s2)nc2ccccc12	-9	1.3	i	i	i	i	·	·	·	·	·
CC(C)CCN(C(=S)Nc1cccc(F)c1)C(C)c1cccs1 (centres undefined)	-14	0.58	-14*	i	i	-10*	50%*	i	50%*	119*	0.15*
COCCn1c(Cc2ccccc2)nnc1SC(C)C(=O)NC1CC1 (centres undefined)	·	·	i	·	·	·	·	·	·	·	·
CC(C)=CCC/C(C)=C/COc1ccc2ccc(=O)oc2c1	-7	0.47	-9.2*	i	i	-19*	68%*	i	46%*	93*	i
SMILES	hERG rescue	Cl transport mod	KCNK3 block	KCNQ1 block	KCNQ1 act	KCNK9 inh	KCNK9 inh conf	Kir21 sel	KCNK9 uninduced	KCNK3 inh conf	KCNK3 noninduced
CCCCCOC(=O)c1ccc(NC(=O)c2ccco2)cc1	-7	-0.047	i	i	i	-12*	49%*	i	i	123*	0.15*
O=C(NC1CCCC1)c1nc2c(nnn2Cc2ccccc2Cl)c(=O)[nH]1	-10	-1.4	i	i	i	i	·	·	·	·	·
Cc1ccc(N2C(=O)c3ccccc3C2Nc2ccc(S(=O)(=O)N3CCCCC3)cc2)nc1 (centres undefined)	-4	-0.91	-10*	i	i	-11*	i	i	30%*	121*	0.15*
Fc1ccc(N2CCN(C(c3cccs3)c3nnnn3CCc3ccccc3)CC2)cc1 (centres undefined)	-5	-0.64	-12*	i	i	-13*	68%*	i	32%*	126*	0.15*
CCOC(=O)N1CCN(c2nc(-c3cccs3)nc3ccccc23)CC1	-6	·	-10*	i	i	-8.9*	i	i	i	104*	0.15*
COC(=O)C1=C(C)N=C2SC(C)C(=O)N2C1c1cccc(F)c1 (centres undefined)	-7	·	-12*	i	i	-13*	74%*	i	50%*	102*	i
CN(Cc1ccc(F)cc1)Cc1nc(CCc2ccccc2)no1	-13	0	i	i	i	i	i	i	i	·	·
Clc1ccc(OCCSc2ncccn2)c2ccccc12	-16	-0.77	i	i	i	-8.4*	i	i	50%*	106*	i
Cc1ccc(SCC(=O)N2CCN(c3ccccn3)CC2)cc1	-11	0.36	i	i	i	i	·	·	·	·	·
CSCCC(NC(=O)c1ccccc1Br)C(=O)NNC(=O)C1COc2ccccc2O1 (centres undefined)	·	·	i	·	·	·	·	·	·	·	·
CCn1cc(Br)c(C(=O)Nc2ccc(C(=O)OC(C)C)cc2)n1	-5	·	-9.7*	i	i	-11*	41%*	i	26%*	99*	i
